The source of these data is ChEMBL document CHEMBL1121371, “Antihypertensive 5,6-diarylpyridazin-3-ones” (1980).

“And” between values parts separate entries of the source, which are not always exact repeats. Identical values can stand only once.

The test system of assay [1] is Rattus norvegicus. The assay is described as follows: Antihypertensive activity in spontaneously hypertensive rats was measured as average blood pressure at 100 mg/kg, p.o. before predose. The assay is classed as functional. The conditions noted are these: route oral. An outline of the steps:
(§1)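 Spontaneously hypertensive rats aged 12 to 16 weeks, in groups of five with systolic pressure of 170 mmHg or more. Oral dosing as a solution or suspension in 0.25% methylcellulose, 5 mL/kg, with a vehicle control group. Tail-cuff systolic pressure was read predose and 4 and 24 h after each of two doses. Values were compared with predose by Student's t test.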

For assay [2], the system named is Rattus norvegicus. The assay is described as follows: Antihypertensive activity in spontaneously hypertensive rats was measured as average blood pressure at 100 mg/kg, p.o. after 24 hours of postdose. The assay is classed as functional. The conditions noted are these: route oral. An outline of the steps:
as §1

In assay [3] the test system is Rattus norvegicus. The assay is described as follows: Antihypertensive activity in spontaneously hypertensive rats was measured as change in heart rate at 100 mg/kg peroral dose; No significant change is heart rate. To be noted: route oral. The assay is classed as functional.
In assay [4] the test system is Rattus norvegicus. The assay is described as follows: Antihypertensive activity in spontaneously hypertensive rats was measured as average blood pressure at 100 mg/kg, p.o. after 4 hours of postdose-2. In kind it is functional. To be noted: route oral. The gist of the method:
as §1

Assay [5] has as its system Rattus norvegicus. Briefly: Antihypertensive activity in spontaneously hypertensive rats was measured as average blood pressure at 100 mg/kg, p.o. after 4 hours of postdose. The assay is classed as functional. To be noted: route oral. The gist of the method: as §1
For assay [6], the system named is Rattus norvegicus. Briefly: Antihypertensive activity in spontaneously hypertensive rats was measured as average blood pressure at 100 mg/kg, po after 24 hours of postdose-2. In kind it is functional. An outline of the steps:
as §1

Assay [7] concerns Rattus norvegicus. The assay is described as follows: Antihypertensive activity in spontaneously hypertensive rats was measured as average blood pressure at 75 mg/kg, p.o. after 4 hours of postdose-2. The assay is classed as functional. To be noted: route oral.
Assay [8] concerns Rattus norvegicus. Briefly: Antihypertensive activity in spontaneously hypertensive rats was measured as average blood pressure at 75 mg/kg, p.o. before predose. To be noted: route oral. The assay is classed as functional.
Assay [9] concerns Rattus norvegicus. The assay is described as follows: Antihypertensive activity in spontaneously hypertensive rats was measured as average blood pressure at 75 mg/kg, p.o. after 24 hours of postdose-1. The conditions noted are these: route oral. The assay is classed as functional.
The test system of assay [10] is Rattus norvegicus. Briefly: Antihypertensive activity in spontaneously hypertensive rats was measured as average blood pressure at 75 mg/kg, p.o. after 24 hours of postdose-2. In kind it is functional. To be noted: route oral.
Assay [11] has as its system Rattus norvegicus. Briefly: Antihypertensive activity in spontaneously hypertensive rats was measured as average blood pressure at 75 mg/kg, po after 4 hours of postdose-1. In kind it is functional.
The subject of assay [12] is Rattus norvegicus. The assay is described as follows: Antihypertensive activity in spontaneously hypertensive rats was measured as average blood pressure at 30 mg/kg, p.o. after 4 hours of postdose-2. In kind it is functional. To be noted: route oral. The gist of the method: as §1
In assay [13] the test system is Rattus norvegicus. Briefly: Antihypertensive activity in spontaneously hypertensive rats was measured as increase in heart rate at 100 mg/kg peroral dose; (+)=Increased heart rate. The assay is classed as functional, organism-based. Further details: dose 100 mg/kg.
Assay [14] concerns Rattus norvegicus. The assay is described as follows: Antihypertensive activity in DOCA hypertensive rats was measured as average blood pressure at 25 mg/kg, p.o. after 24 hours of postdose-1. The conditions noted are these: route oral.
The subject of assay [15] is Rattus norvegicus. Briefly: Antihypertensive activity in […] hypertensive rats was measured as average blood pressure at 50 mg/kg, p.o. after 4 hours of postdose-2. To be noted: route oral. In kind it is functional.
Assay [16] concerns Rattus norvegicus. Briefly: Antihypertensive activity in DOCA hypertensive rats was measured as average blood pressure at 10 mg/kg, p.o. after 24 hours of postdose-1. The conditions noted are these: route oral.
Assay [17] relates to Rattus norvegicus. The assay is described as follows: Antihypertensive activity in spontaneously hypertensive rats was measured as average blood pressure at 30 mg/kg, p.o. after 24 hours of postdose-2. In kind it is functional. The conditions noted are these: route oral. An outline of the steps:
as §1

Assay [18] has as its system Rattus norvegicus. The assay is described as follows: Antihypertensive activity in spontaneously hypertensive rats was measured as average blood pressure at 100 mg/kg, p.o. after 24 hours of postdose-1. The assay is classed as functional. To be noted: route oral. An outline of the steps: as §1
The test system of assay [19] is Rattus norvegicus. Briefly: Antihypertensive activity in DOCA hypertensive rats was measured as average blood pressure at 25 mg/kg, p.o. after 4 hours of postdose-2. The conditions noted are these: route oral.
Assay [20] has as its system Rattus norvegicus. The assay is described as follows: Antihypertensive activity in DOCA hypertensive rats was measured as average blood pressure at 10 mg/kg, p.o. after 4 hours of postdose-1. The conditions noted are these: route oral.
Assay [21] has as its system Rattus norvegicus. The assay is described as follows: Antihypertensive activity in DOCA hypertensive rats was measured as average blood pressure at 25 mg/kg, po before predose.
The subject of assay [22] is Rattus norvegicus. Briefly: Antihypertensive activity in spontaneously hypertensive rats was measured as average blood pressure at 30 mg/kg, po after 4 hours of postdose-1. In kind it is functional. The gist of the method:
as §1

The subject of assay [23] is Rattus norvegicus. Briefly: Antihypertensive activity in […] hypertensive rats was measured as average blood pressure at 100 mg/kg, p.o. after 4 hours of postdose-1. The conditions noted are these: route oral. In kind it is functional.
Assay [24] has as its system Rattus norvegicus. Briefly: Antihypertensive activity in spontaneously hypertensive rats was measured as average blood pressure at 10 mg/kg, p.o. after 4 hours of postdose-1. In kind it is functional. To be noted: route oral. The gist of the method: as §1
The subject of assay [25] is Rattus norvegicus. The assay is described as follows: Antihypertensive activity in […] hypertensive rats was measured as average blood pressure at 50 mg/kg, p.o. after 24 hours of postdose-1. In kind it is functional. The conditions noted are these: route oral.
Assay [26] concerns Rattus norvegicus. Briefly: Antihypertensive activity in spontaneously hypertensive rats was measured as average blood pressure at 10 mg/kg, p.o. before predose. The assay is classed as functional. The conditions noted are these: route oral. The gist of the method: as §1
Assay [27] concerns Rattus norvegicus. The assay is described as follows: Antihypertensive activity in […] hypertensive rats was measured as average blood pressure at 100 mg/kg, p.o. before predose. The assay is classed as functional. To be noted: route oral.
For assay [28], the system named is Rattus norvegicus. Briefly: Antihypertensive activity in DOCA hypertensive rats was measured as average blood pressure at 10 mg/kg, p.o. after 24 hours of postdose-2. The conditions noted are these: route oral.
Assay [29] concerns Rattus norvegicus. The assay is described as follows: Antihypertensive activity in […] hypertensive rats was measured as average blood pressure at 100 mg/kg, po after 4 hours of postdose-2. The assay is classed as functional.
The subject of assay [30] is Rattus norvegicus. The assay is described as follows: Antihypertensive activity in spontaneously hypertensive rats was measured as increase in heart rate at 30 mg/kg peroral dose; (+)=Increased heart rate. Further details: dose 30 mg/kg. The assay is classed as functional, organism-based.
For assay [31], the system named is Rattus norvegicus. Briefly: Antihypertensive activity in DOCA hypertensive rats was measured as average blood pressure at 25 mg/kg, p.o. after 24 hours of postdose-2. The conditions noted are these: route oral.
In assay [32] the test system is Rattus norvegicus. The assay is described as follows: Antihypertensive activity in spontaneously hypertensive rats was measured as average blood pressure at 10 mg/kg, p.o. after 24 hours of postdose-1. The assay is classed as functional. The conditions noted are these: route oral. The gist of the method: as §1
Assay [33] deals with Rattus norvegicus. Briefly: Antihypertensive activity in […] hypertensive rats was measured as average blood pressure at 50 mg/kg, p.o. before predose. The assay is classed as functional. To be noted: route oral.
Assay [34] relates to Rattus norvegicus. Briefly: Antihypertensive activity in DOCA hypertensive rats was measured as average blood pressure at 10 mg/kg, p.o. before predose. The conditions noted are these: route oral.
Assay [35] relates to Rattus norvegicus. The assay is described as follows: Antihypertensive activity in spontaneously hypertensive rats was measured as average blood pressure at 30 mg/kg, p.o. before predose. The conditions noted are these: route oral. The assay is classed as functional. The gist of the method: as §1
Assay [36] has as its system Rattus norvegicus. Briefly: Antihypertensive activity in […] hypertensive rats was measured as average blood pressure at 50 mg/kg, p.o. after 4 hours of postdose-1. The assay is classed as functional. To be noted: route oral.
The test system of assay [37] is Rattus norvegicus. Briefly: Antihypertensive activity in DOCA hypertensive rats was measured as average blood pressure at 10 mg/kg, p.o. after 4 hours of postdose-2. To be noted: route oral.
The subject of assay [38] is Rattus norvegicus. Briefly: Antihypertensive activity in spontaneously hypertensive rats was measured as average blood pressure at 10 mg/kg, p.o. after 24 hours of postdose-2. The assay is classed as functional. To be noted: route oral. The gist of the method:
as §1

Assay [39] has as its system Rattus norvegicus. Briefly: Antihypertensive activity in spontaneously hypertensive rats was measured as average blood pressure at 10 mg/kg, p.o. after 4 hours of postdose-2. The assay is classed as functional. The conditions noted are these: route oral. The gist of the method:
as §1

In assay [40] the test system is Rattus norvegicus. Briefly: Antihypertensive activity in […] hypertensive rats was measured as average blood pressure at 100 mg/kg, p.o. after 24 hours of postdose-2. The assay is classed as functional. To be noted: route oral.
Assay [41] concerns Rattus norvegicus. The assay is described as follows: Antihypertensive activity in spontaneously hypertensive rats was measured as average blood pressure at 30 mg/kg, p.o. after 24 hours of postdose-1. In kind it is functional. The conditions noted are these: route oral. An outline of the steps: as §1
Assay [42] relates to Rattus norvegicus. Briefly: Antihypertensive activity in […] hypertensive rats was measured as average blood pressure at 100 mg/kg, p.o. after 24 hours of postdose-1. The assay is classed as functional. To be noted: route oral.
Assay [43] deals with Rattus norvegicus. Briefly: Antihypertensive activity in […] hypertensive rats was measured as average blood pressure at 50 mg/kg, p.o. after 24 hours of postdose-2. To be noted: route oral. In kind it is functional.
Assay [44] deals with Rattus norvegicus. Briefly: Antihypertensive activity in spontaneously hypertensive rats was measured as increase in heart rate at 10 mg/kg peroral dose; (+)=Increased heart rate. The assay is classed as functional, organism-based. The arrangement: dose 10 mg/kg.
The test system of assay [45] is Rattus norvegicus. The assay is described as follows: Antihypertensive activity in […] hypertensive rats was measured as average blood pressure at 100 mg/kg, p.o. after 4 hours of postdose-1. In kind it is functional. The conditions noted are these: route oral.

For the compound `N#Cc1c(O)nnc(-c2ccc(Cl)cc2)c1-c1ccc(Cl)cc1`, the BP in assay [1] amounted to 205 mmHg; in [2], 177 mmHg; in assay [4], 173 mmHg; in assay [5], 171 mmHg; in assay [6] it was 175 mmHg. Also, the Heart rate in assay [3] amounted to 0.

Regarding `CC(=O)c1c(-c2ccccc2)c(-c2ccccc2)nn(CCO)c1=O`, the BP was found to be 164 mmHg in assay [7]; 200 mmHg in assay [8]; 163 mmHg in assay [9]; 176 mmHg in assay [10]; 181 mmHg in assay [11].

For `CC(=O)c1c(-c2ccc(Cl)cc2)c(-c2ccc(Cl)cc2)nn(CCO)c1=O`, the BP in [12] is recorded as 164 mmHg; in assay [14] it was 191 mmHg; in assay [15] it was 182 mmHg; in assay [16] it was 192 mmHg; in [17], 206 mmHg; in assay [18], 185 mmHg. Also, the BP stood at 188 mmHg in [19]; 191 mmHg in assay [20]; 235 mmHg in [21]; 200 mmHg in [22]; 169 mmHg in assay [23]; 187 mmHg in assay [24]. Also, the BP in assay [1] is 218 mmHg; in [25], 184 mmHg; in assay [26] it was 202 mmHg; in assay [27] it was 222 mmHg and 125 mmHg; in assay [28], 210 mmHg; in assay [29], 164 mmHg and 127 mmHg. Further, the BP in [4] is on record as 174 mmHg; in assay [31] it was 208 mmHg; in [32], 203 mmHg; in [33], 224 mmHg; in assay [5], 173 mmHg; in [34] it was 224 mmHg. Moreover, the BP in assay [35] was found to be 213 mmHg; in assay [36], 171 mmHg; in [37], 188 mmHg; in assay [6] it was 193 mmHg; in assay [38] it was 197 mmHg; in assay [39], 191 mmHg. The BP in [40] is 195 mmHg and 130 mmHg; in assay [41] it was 192 mmHg; in assay [42], 178 mmHg and 125 mmHg; in assay [43], 213 mmHg; in [45], 123 mmHg. For the same compound, the Heart rate entry in assay [13], in [30] and in [44] was “Increased heart rate” each time.
